Laboratory results: the array DNA melting data of Ke et al. (doi:10.1101/2024.01.08.574731)

Legend:
[1] = folding enthalpy; higher = less favourable; fluorescence melt of hairpins on a sequencing array, two-state fit; settings: sodium 0.088 M
How it was run: (§1)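 To match UV melts, fitted temperatures were raised by 9.35 °C. These fits were bootstrapped two-state models that gave melting temperature and folding enthalpy, combined by inverse variance over four replicates. The input was normalised Cy3 fluorescence of library hairpins with annealed Cy3 and quencher oligos on a sequenced MiSeq flow cell, imaged in 50 mM Na-HEPES pH 8.0, 25 mM NaCl in 2.5 °C steps up to 60 °C.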

[2] = melting temperature; fluorescence melt of hairpins on a sequencing array, two-state fit, raised by 9.35 °C to match UV melts; settings: sodium 0.088 M
How it was run: as §1

| Sequence | folding enthalpy [1] | Tm [2] |
| --- | --- | --- |
| GATCTTTTAGAAGATC ((((((....)))))) | -41.8 kcal/mol | 44.4 °C |
| GTCAAACGAAAGTTAGAC (((.(((....))).))) | -29.5 kcal/mol | 44.9 °C |
| GTAGCAGGAAACTACTAC ((((.((....)).)))) | -24.4 kcal/mol | 35 °C |
| GTTTCTCGAAAGAGCAAC (((.(((....))).))) | -23.6 kcal/mol | 36.4 °C |
| GGCAGGGGAAACCCCACC ((..(((....)))..)) | -16.5 kcal/mol | 31.6 °C |
| GTCCCTGCGAAAGCAGAC (((..(((....)))))) | -7.38 kcal/mol | 32.2 °C |
| GATCTTAGTAAAGATC ((((((....)))))) | -30.3 kcal/mol | 43.1 °C |
| GCGTACGAAAGTACACGC ((((((....)))..))) | -19.1 kcal/mol | 52.6 °C |
| GATCATACTTATGATC ((((((....)))))) | -37 kcal/mol | 48.5 °C |
| GGACGTCGAAAGACTCC (((.(((....)))))) | -23.8 kcal/mol | 51.2 °C |
| GATCTCTAAGAGATC ((((((...)))))) | -31.5 kcal/mol | 51.5 °C |
| GATCATATGAATGATC ((((((....)))))) | -31.7 kcal/mol | 45.7 °C |
| GCGATATTTCGC ((((....)))) | -23.2 kcal/mol | 50.1 °C |
| GCGGGGCGAAAGCTCAGC ((.(.((....)).).)) | -23.7 kcal/mol | 60.1 °C |
| GCGTTAAAACGC ((((....)))) | -21.4 kcal/mol | 50.3 °C |
| GATCGTTCTCACGATC ((((((....)))))) | -40.8 kcal/mol | 54.8 °C |
| GGTTGCGAAAGCACTACC ((((((....)))..))) | -11.9 kcal/mol | 37.4 °C |
| GCAAAACGAAAGTTGTGC (((.(((....))).))) | -34.2 kcal/mol | 49.1 °C |
| GATTACGAAAGTAATATC ((((((....)))..))) | -22.1 kcal/mol | 38.6 °C |
| GATCGGGATCCGATC ((((((...)))))) | -39.3 kcal/mol | 55.6 °C |
| GTCCTCGAAAGAGGGGAC ((((((....)))..))) | -11.6 kcal/mol | 43.6 °C |
| GAAGAGGGAAACCTCTCC (.(((((....))))).) | -12.5 kcal/mol | 34.2 °C |
| GGGGGTGGAAACACCTCC ((.((((....)))).)) | -29.1 kcal/mol | 54.9 °C |

| Sequence | folding enthalpy [1] | Tm [2] |
| --- | --- | --- |
| GCGGTGGGAAACTACCGC (((((.(....).))))) | -37.5 kcal/mol | 60.5 °C |
| GATCAGTTAACTGATC ((((((....)))))) | -40.5 kcal/mol | 54.4 °C |
| GAGACGGGAAACCGTCCC (.(((((....))))).) | -11.5 kcal/mol | 43.8 °C |
| GCTCGGTCGAAAGACAGC (((..(((....)))))) | -12.3 kcal/mol | 41.2 °C |
| GCGTGTGCACGC ((((....)))) | -29.9 kcal/mol | 57.2 °C |
| GGGCGCGAAAGCGTACCC ((((((....)))..))) | -13.1 kcal/mol | 56.3 °C |
| GCTTAGCGAAAGCTCTGC ((..(((....)))..)) | -16.4 kcal/mol | 37.8 °C |
| GACCACGAAAGTGTTGTC ((((((....)))..))) | -18.7 kcal/mol | 34.4 °C |
| GAACGCGGAAACGTGTTC ((((.((....)).)))) | -37.7 kcal/mol | 56 °C |
| GGTCAGGGAAACCTGACC (((((((....))))))) | -36.6 kcal/mol | 67.2 °C |
| GTATGTGGAAACATATAC ((((.((....)).)))) | -23.1 kcal/mol | 37.2 °C |
| GCGCGTCGAAAGACTCGC (((.(((....))).))) | -38.7 kcal/mol | 58.4 °C |
| GTACGCGAAAGCGTTAC ((((((....))).))) | -11 kcal/mol | 46.8 °C |
| GATCCCTTATGGGATC ((((((....)))))) | -36.5 kcal/mol | 65.4 °C |
| GGATATGGAAACACATCC ((((.((....)).)))) | -26.3 kcal/mol | 31.5 °C |
| GGGATCGAAAGATAGCCC ((((((....)))..))) | -17.3 kcal/mol | 32.4 °C |
| GCTTAGCGAAAGCATAGC (((..((....))..))) | -16.8 kcal/mol | 45.7 °C |
| GATCGACTGATCGATC ((((((....)))))) | -30.5 kcal/mol | 50.9 °C |
| GCAATAGGAAACTATTGC (((((((....))))))) | -45.8 kcal/mol | 56 °C |
| GGGGGAGGAAACCCCCCC (((((.(....).))))) | -20.1 kcal/mol | 55.1 °C |
| GACCCACGAAAGTGTGTC (((.(((....))).))) | -27.4 kcal/mol | 48.9 °C |
| GGGGACGAAAGTCTCCCC ((((((....)))..))) | -14.3 kcal/mol | 58.2 °C |
| GATCTTGTTTAAGATC ((((((....)))))) | -32.1 kcal/mol | 45.8 °C |

| Sequence | folding enthalpy [1] | Tm [2] |
| --- | --- | --- |
| GCCTGGCGAAAGCCGCGC ((..(((....)))..)) | -16.8 kcal/mol | 52.3 °C |
| GATAGGGAAACCTATC ((((((....)))))) | -34.7 kcal/mol | 47.6 °C |
| GCATCTTCGAAAGAATGC (((..(((....)))))) | -23.2 kcal/mol | 33.4 °C |
| GATCACCATGGTGATC ((((((....)))))) | -43.6 kcal/mol | 63.8 °C |
| GTCCTCGGAAACGAAGAC (((.(((....))).))) | -26 kcal/mol | 38 °C |
| GCATTGCGAAAGCCGTGC (((..((....))..))) | -22 kcal/mol | 41.2 °C |
| GGGCGTGCGAAAGCACCC (((..(((....)))))) | -13 kcal/mol | 54.4 °C |
| GCCTCGCGAAAGCTAGGC ((((.((....)).)))) | -33 kcal/mol | 65.2 °C |
| GATCAAATATTTGATC ((((((....)))))) | -48.2 kcal/mol | 47.1 °C |
| GTTTATGCGAAAGCAAAC (((..(((....)))))) | -8.45 kcal/mol | 28.1 °C |
| GGTTCCGAAAGGAGCACC ((((((....)))..))) | -13.8 kcal/mol | 39.1 °C |
| GACGCCGAAAGGCATGTC ((((((....)))..))) | -15.2 kcal/mol | 43.3 °C |
| GTCATGGGAAACTATGGC (.(((.(....).))).) | -22.4 kcal/mol | 32.1 °C |
| GATCGGTAAGCCGATC ((((((....)))))) | -49.4 kcal/mol | 58.9 °C |
| CGTAATCGGAAACGAACG (((..(((....)))))) | -7.75 kcal/mol | 20.9 °C |
| GCGTTGGGAAACCAGTGC ((..(((....)))..)) | -24.1 kcal/mol | 36.5 °C |
| GCTGACTCGAAAGAGAGC (((..(((....)))))) | -14.6 kcal/mol | 31.6 °C |
| GTAGTGGCGAAAGCCTAC (((..(((....)))))) | -11.6 kcal/mol | 35.4 °C |
| GATCTCCATTGAGATC ((((((....)))))) | -33.7 kcal/mol | 52.3 °C |
| GGACAACCGAAAGGTTCC (((..(((....)))))) | -10.9 kcal/mol | 29.4 °C |
| GGAGGGGGAAACCCTTCC (((.(((....))).))) | -25.7 kcal/mol | 49.2 °C |
| GGATATCGAAAGATCTCC (((.(((....))).))) | -30.9 kcal/mol | 39.1 °C |
| GACATCGAAAGATGTC ((((((....)))))) | -39.7 kcal/mol | 64.4 °C |

| Sequence | folding enthalpy [1] | Tm [2] |
| --- | --- | --- |
| GCCACAGGAAACTATGGC ((((.((....)).)))) | -31.8 kcal/mol | 39.3 °C |
| GGCAATCGAAAGATCGCC (((.(((....))).))) | -34.7 kcal/mol | 51 °C |
| GCTTGTACGAAAGTAAGC (((..(((....)))))) | -24.9 kcal/mol | 37.7 °C |
| GGGCCGGGAAACCGGTCC ((.((((....)))).)) | -38.3 kcal/mol | 68.8 °C |
| CGCCCGGAAACGGTTGCG ((((((....)))..))) | -25.5 kcal/mol | 48.6 °C |
| GATCTCAAAGGAGATC ((((((....)))))) | -33.4 kcal/mol | 48.2 °C |
| GCATTGGGAAACCAATGC (((((((....))))))) | -44.9 kcal/mol | 65.8 °C |
| GAATTCCGAAAGGAGTTC (((.(((....))).))) | -33.6 kcal/mol | 49 °C |
| GATCGTCCGAACGATC ((((((....)))))) | -39.2 kcal/mol | 55.2 °C |
| GGGAAGGGAAACCCTCCC ((((.((....)).)))) | -28.1 kcal/mol | 46.8 °C |
| CGCTCGGAAACGACAGCG ((((((....)))..))) | -25.5 kcal/mol | 45 °C |
| GGCTGCGAAAGCACCGCC ((((((....)))..))) | -20.7 kcal/mol | 54.1 °C |
| GCGTATAACGC ((((...)))) | -21 kcal/mol | 56.4 °C |
| GGCACCCGAAAGGGAGCC (((.(((....))).))) | -32.6 kcal/mol | 68.6 °C |
| CGTCCGGAAACGGTAACG ((((((....)))..))) | -25.1 kcal/mol | 37.8 °C |
| GCGTCGGGAAACCGGTGC ((..(((....)))..)) | -21.2 kcal/mol | 48.7 °C |
| GATCAAAGCCTTGATC ((((((....)))))) | -28.4 kcal/mol | 44.1 °C |
| GCGACCTCTCGC ((((....)))) | -18.6 kcal/mol | 46.9 °C |
| GGAGTAGGAAACTACTTC (.(((((....))))).) | -29.2 kcal/mol | 44.4 °C |
| GGTCCCGAAAGGGTACC ((((((....))).))) | -23.4 kcal/mol | 55.5 °C |
| GAACCGGAAACGGTTC ((((((....)))))) | -33 kcal/mol | 67.4 °C |
| GATCTCGCGGAGATC ((((((...)))))) | -35.4 kcal/mol | 54.9 °C |
| GAATGCGAAAGCACTTC ((((((....))).))) | -16.2 kcal/mol | 40.9 °C |
